Activity calls are given as the source filed them. The calls are words filed in the database; no cut-off is given here. Bounds are passed on as bounds.

The term IC50 denotes the concentration at which inhibition is half-maximal.

What all share (assay type): functional, cell-based
Test [1] in a line: Cytotoxicity against human K562 cells assessed as growth inhibition after 48 hrs by SRB assay. The note with it: K562, 48 h. On the technique in general: The SRB assay estimates cell density from bound dye.
Test [2] in a line: Cytotoxicity against human HL60 cells assessed as growth inhibition after 48 hrs by SRB assay. The conditions noted are these: HL-60, 48 h.
The nature of test [3]: Cytotoxicity against human HeLa cells assessed as growth inhibition after 48 hrs by SRB assay.
Test [4] in a line: Cytotoxicity against human A549 cells assessed as growth inhibition after 48 hrs by SRB assay. The note with it: A549, 48 h.
In test [5] the test system is HepG2. Kind of test: Lipid lowering activity in human HepG2 cells assessed as decrease in oleic acid elicited lipid accumulation at 10 uM treated 12 hrs post oleic acid addition measured 6 hrs post dose by oil-red O staining method. In a few lines:
(§1)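 HepG2 cells (ATCC origin) grown in DMEM with 10% FBS and penicillin/streptomycin to 70–80% confluence. They were loaded with 100 μM oleic acid in DMEM for 12 h, then exposed for 6 h to 10 μM compound, lovastatin as positive control, or oleic acid alone. Read-outs were Oil-Red O staining (n = 8) or TC/TG determination (n = 3). Each experiment was repeated at least three times; means ± SEM.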

For test [6], the system named is HepG2. The experiment in a line: Lipid lowering activity in human HepG2 cells assessed as decrease in total cholesterol level at 10 uM treated 12 hrs post oleic acid addition measured 6 hrs post dose. The method, boiled down: as §1
The test system of test [7] is HepG2. The experiment in a line: Lipid lowering activity in human HepG2 cells assessed as decrease in triglyceride level at 10 uM treated 12 hrs post oleic acid addition measured 6 hrs post dose. The method, boiled down: as §1

Take `NC(=O)c1c[nH]c([C@@H](O)c2ccccc2)cc1=O`: the 50% inhibitory concentration (IC50) in test [1], in test [2], in test [3] and in test [4] was above 50 µM throughout. For the same compound, the outcome with HepG2 [5], in the test with HepG2 [6] and in the test with HepG2 [7] was Active.
Turning to `CC(=O)O[C@@H](c1ccccc1)c1cc(=O)c(C(=O)NC(=O)CC(C)C)cn1CCO`, the half-inhibitory concentration (IC50) in test [1], in test [2], in test [3] and in test [4] was above 50 µM in each case. Further, the outcome in the test with HepG2 [5], in the test with HepG2 [6] and in the test with HepG2 [7] was Active.
Take `CC(C)CC(=O)NC(=O)c1cn(CCO)c([C@@H](O)c2ccccc2)cc1=O`: the 50% inhibitory concentration (IC50) in test [1], in test [2], in test [3] and in test [4] was above 50 µM in each case.
For `NC(=O)c1cn(CCO)c([C@@H](O)c2ccccc2)cc1=O`, the 50% inhibitory concentration (IC50) in test [1], in test [2], in test [3] and in test [4] was above 50 µM in each case.
Consider `CC(C)CC(=O)NC(=O)c1c[nH]c([C@@H](O)c2ccccc2)cc1=O`, for which the concentration for half-maximal inhibition (IC50) in test [1], in test [2], in test [3] and in test [4] was above 50 µM each time.
`COC(=O)c1c[nH]c([C@@H](O)c2ccccc2)cc1=O`: the concentration for half-maximal inhibition (IC50) in test [1], in test [2], in test [3] and in test [4] was above 50 µM in each case. Further, the outcome with HepG2 [5], in the test with HepG2 [6] and in the test on HepG2 [7] was Active.
As for `CC(=O)O[C@@H](c1ccccc1)c1cc(=O)c(C(N)=O)cn1CCO`, the IC50 in test [1], in test [2], in test [3] and in test [4] was above 50 µM in each case. Also, the result with HepG2 [5], in the test with HepG2 [6] and with HepG2 [7] was Active.

The values above are taken from ChEMBL document CHEMBL3861970, “Penipyridones A-F, Pyridone Alkaloids from Penicillium funiculosum” (J Nat Prod, 2016).
